# Assay results taken from publication PMC11649739 (Clinical Pharmacokinetics, 2024).
# Where two headings read alike, the source gives them in different places.
# Type: in vivo, human
# Details: for CL/F, Maximum / CL/F, Mean / CL/F, Median / CL/F, Minimum / Vc/F, Maximum / Vc/F, Mean / Vc/F, Median / Vc/F, Minimum: Bayesian-estimated; for AUC / concentration at 24 h: human, plasma, oral; for concentration at 24 h: 24 h postdose on day 1
# Summary of the method: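 Ensitrelvir was dosed once daily, 375 mg on day 1 then 125 mg on days 2–5, or 750/250 mg. A population PK model was fitted to 8034 plasma concentrations from 2060 healthy and SARS-CoV-2-infected participants: two-compartment, first-order absorption, with covariates tested on CL/F. Empirical Bayesian estimates from the final model were used to calculate individual exposures for SCORPIO-SR phase III participants.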
# [1] = 125 mg group: 375 mg on day 1 and 125 mg on days 2–5
# [2] = 125 mg group: 375 mg on day 1 and 125 mg on days 2–5, day 1
# [3] = 125 mg group: 375 mg on day 1 and 125 mg on days 2–5, day 5
# [4] = 250 mg group: 750 mg on day 1 and 250 mg on days 2–5
# [5] = 250 mg group: 750 mg on day 1 and 250 mg on days 2–5, day 1
# [6] = 250 mg group: 750 mg on day 1 and 250 mg on days 2–5, day 5
smiles,measurement,setting,value
Cn1cnc(Cn2c(=O)[nH]/c(=N\c3cc4cn(C)nc4cc3Cl)n(Cc3cc(F)c(F)cc3F)c2=O)n1 [ensitrelvir],"Entire AUC, Maximum",[1],4429 µg·h/mL
same,"Entire AUC, Minimum",[1],1404 µg·h/mL
same,"Entire Cmax, Maximum",[1],46800 ng/mL
same,"Entire Cmax, Minimum",[1],14300 ng/mL
same,"CL/F, Maximum",[1],0.400 L/h
same,"CL/F, Mean",[1],0.216 L/h
same,"CL/F, Median",[1],0.212 L/h
same,"CL/F, Minimum",[1],0.116 L/h
same,"Vc/F, Maximum",[1],34.4 L
same,"Vc/F, Mean",[1],15.1 L
same,"Vc/F, Median",[1],14.7 L
same,"Vc/F, Minimum",[1],7.66 L
same,"AUC_d1, Maximum",[2],784.7 µg·h/mL
same,"AUC_d1, Minimum",[2],127.0 µg·h/mL
same,"Cmax_d1, Maximum",[2],41000 ng/mL
same,"Cmax_d1, Mean",[2],23400 ng/mL
same,"Cmax_d1, Median",[2],22900 ng/mL
same,"Cmax_d1, Minimum",[2],10300 ng/mL
same,"AUC_d5, Maximum",[3],1156 µg·h/mL
same,"AUC_d5, Minimum",[3],224.5 µg·h/mL
same,"Cmax_d5, Maximum",[3],46800 ng/mL
same,"Cmax_d5, Mean",[3],26600 ng/mL
same,"Cmax_d5, Median",[3],26200 ng/mL
same,"Cmax_d5, Minimum",[3],14300 ng/mL
same,"Entire AUC, Maximum",[4],9652 µg·h/mL
same,"Entire AUC, Minimum",[4],3090 µg·h/mL
same,"Entire Cmax, Maximum",[4],104000 ng/mL
same,"Entire Cmax, Minimum",[4],31900 ng/mL
same,"CL/F, Maximum",[4],0.353 L/h
same,"CL/F, Mean",[4],0.201 L/h
same,"CL/F, Median",[4],0.198 L/h
same,"CL/F, Minimum",[4],0.0963 L/h
same,"Vc/F, Maximum",[4],28.1 L
same,"Vc/F, Mean",[4],14.5 L
same,"Vc/F, Median",[4],14.1 L
same,"Vc/F, Minimum",[4],7.31 L
same,"AUC_d1, Maximum",[5],1617 µg·h/mL
same,"AUC_d1, Minimum",[5],375.0 µg·h/mL
same,"Cmax_d1, Maximum",[5],86900 ng/mL
same,"Cmax_d1, Mean",[5],48900 ng/mL
same,"Cmax_d1, Median",[5],47700 ng/mL
same,"Cmax_d1, Minimum",[5],24900 ng/mL
same,"AUC_d5, Maximum",[6],2502 µg·h/mL
same,"AUC_d5, Minimum",[6],615.4 µg·h/mL
same,"Cmax_d5, Maximum",[6],104000 ng/mL
same,"Cmax_d5, Mean",[6],56400 ng/mL
same,"Cmax_d5, Median",[6],55100 ng/mL
same,"Cmax_d5, Minimum",[6],31900 ng/mL
same,AUC,"AUC_d1, Mean, 125 mg group: 375 mg on day 1 and 125 mg on days 2–5, day 1",438 µg·h/mL
same,AUC,"AUC_d1, Mean, 250 mg group: 750 mg on day 1 and 250 mg on days 2–5, day 1",910 µg·h/mL
same,AUC,"AUC_d1, Median, 125 mg group: 375 mg on day 1 and 125 mg on days 2–5, day 1",432 µg·h/mL
same,AUC,"AUC_d1, Median, 250 mg group: 750 mg on day 1 and 250 mg on days 2–5, day 1",887 µg·h/mL
same,AUC,"AUC_d5, Mean, 125 mg group: 375 mg on day 1 and 125 mg on days 2–5, day 5",578 µg·h/mL
same,AUC,"AUC_d5, Mean, 250 mg group: 750 mg on day 1 and 250 mg on days 2–5, day 5",1230 µg·h/mL
same,AUC,"AUC_d5, Median, 125 mg group: 375 mg on day 1 and 125 mg on days 2–5, day 5",568 µg·h/mL
same,AUC,"AUC_d5, Median, 250 mg group: 750 mg on day 1 and 250 mg on days 2–5, day 5",1200 µg·h/mL
same,concentration at 24 h,"C24_d1, Maximum, 125 mg group: 375 mg on day 1 and 125 mg on days 2–5",27600 ng/mL
same,concentration at 24 h,"C24_d1, Maximum, 250 mg group: 750 mg on day 1 and 250 mg on days 2–5",61000 ng/mL
same,concentration at 24 h,"C24_d1, Mean, 125 mg group: 375 mg on day 1 and 125 mg on days 2–5",16600 ng/mL
same,concentration at 24 h,"C24_d1, Mean, 250 mg group: 750 mg on day 1 and 250 mg on days 2–5",34800 ng/mL
same,concentration at 24 h,"C24_d1, Median, 125 mg group: 375 mg on day 1 and 125 mg on days 2–5",16500 ng/mL
